# From PubChem BioAssay
# MT1-MMP act inh: blockers of MT1-MMP proenzyme processing, primary screen, HT1080 RFP-PRO-GFP cells, GFP/RFP fluorescence | GFP/RFP ratio fluorescence, overnight; percent of plate control window, DMSO zero | 360,000 compounds, 0.061% hits | AID 651647, 2012 | GFP/RFP ratio change, % at 20 µM;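 active = GFP/RFP ratio change of at least 30% with cell ATP level not reduced by more than half and red fluorescence within 50% of control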
#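 Material: RFP-PRO-GFP reporter HT1080 cells. Dosing: single-point 20 µM compound, 1% DMSO. Controls: DMSO and RFP-L50D-GFP cell wells. Timing: cells overnight before dosing, compound overnight, 37 °C, 5% CO2. Measure: GFP/RFP fluorescence ratio.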
# GSK3A inh: blockers of GSK3A enzyme activity – biochemical, luminescence, cell-free homogeneous, HTS, primary screen | 320,000 compounds, 0.1% hits | inhibition, % at 10 µM | AID 2650, 2010 | GSK-3 alpha kinase, ADP-Glo luminescence, 60 min;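 active = more than half of replicates show inhibition above 20%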;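 note: GST-tagged GSK-3 alpha with peptide substrate and 25 µM ATP; 0% = DMSO neutral wells and 100% = GW8510 positive control wells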
# Target sequence (P49840 whole entry, looked up): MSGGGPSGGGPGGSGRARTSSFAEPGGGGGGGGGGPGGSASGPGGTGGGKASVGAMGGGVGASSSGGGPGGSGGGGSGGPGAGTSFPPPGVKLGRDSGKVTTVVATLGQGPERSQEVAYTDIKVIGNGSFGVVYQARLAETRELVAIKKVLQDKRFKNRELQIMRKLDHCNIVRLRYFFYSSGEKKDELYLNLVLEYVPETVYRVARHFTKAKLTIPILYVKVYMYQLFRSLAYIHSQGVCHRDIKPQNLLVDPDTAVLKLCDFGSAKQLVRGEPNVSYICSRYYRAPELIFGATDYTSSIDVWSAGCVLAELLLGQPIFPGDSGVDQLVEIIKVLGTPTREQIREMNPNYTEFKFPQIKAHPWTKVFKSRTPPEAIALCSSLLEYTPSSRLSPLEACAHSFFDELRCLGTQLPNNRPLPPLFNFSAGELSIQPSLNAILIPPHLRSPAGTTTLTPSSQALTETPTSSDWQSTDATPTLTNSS
# STK33 inh: inhibitors of purified STK33 kinase, primary screen, biochemical, ADP-Glo luminescence, homogeneous, cell-free. Serine/threonine-protein kinase 33 (Homo sapiens), Q9BYT3. MBP phosphorylation. AID 2661, 2010. 320,000 compounds, 0.073% hits. inhibition, % at 10 µM;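 active = inhibition at or above 25%, using the most active replicate where run in duplicate; inactive = inhibition below 25%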
# DSG3 Ab inh: inhibitors of pemphigus antibody binding to DSG3, primary screen, biochemical, bead-based, flow cytometry, scFv-GFP; 310,000 compounds, 0.48% hits; Desmoglein-3 (Homo sapiens), P32926; binding (percent of control), % at 10 µM; DSG3-coupled beads, scFv-anti-DSG3-GFP binding; active compounds read low;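 active = binding more than 3 SD below its plate's average and above zero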;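 note: hits lower antibody fragment binding to DSG3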
# GSK3beta inhib: human GSK3beta kinase inhibitors, primary screen, biochemical, cell-free homogeneous, HTS; Glycogen synthase kinase-3 beta (Homo sapiens), P49841; GST-GSK3beta kinase, ADP-Glo luminescence, 60 min; active compounds read low; activity score (negative = inhibition), % at 10 µM; 300,000 compounds, 0.038% hits; AID 2097, 2009;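 active = more than half of replicate wells score below -50%, meaning over 50% inhibition versus plate controls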;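 note: 0% = median DMSO wells and -100% = median GW8510 positive control wells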
#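 Assay system: GST-tagged human GSK3beta kinase, cell-free; Input: 1.6 ng GSK3beta; Medium: Tris/MgCl2 kinase buffer; Timing: 60 min enzyme reaction, room temperature; Signal: ADP-Glo luminescence quantifying ADP generated by kinase; Evaluation: score relative to plate controls; Benchmarks: DMSO neutral wells and GW8510 at 20 µM as positive.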
# * = called active by the depositor; / = no result shown; ! = a repeat was not active. Sampled rows, rich in hits. Any-hit rate of the full collection: about 0.63%.
SMILES,MT1-MMP act inh,GSK3A inh,STK33 inh,DSG3 Ab inh,GSK3beta inhib
C#CCOCCOCCOCCNc1nc(N2CCN(C(=O)CCCCCCCCCCNC(=O)[C@H]([C@@H](C)CC)n3cc(CCCCN=C(N)N)nn3)CC2)nc(N2CCN(C(=O)CCCCCCCCCCNC(=O)[C@H](CCCCN)n3cc(C[C@@H](C)CC)nn3)CC2)n1,/,17,30*,/,/
C[C@]12CC[C@@H]3c4ccc(O)cc4CC[C@H]3[C@@H]1CC[C@@H]2O,2,-4,0,53*,4
O=C(NC(c1ccccc1)c1ccsc1)C1CCN(CCOc2ccc(Cl)cc2Cl)CC1 (stereo unspecified),1,/,/,/,/
Cc1ccc(N(CC(=O)NC(C)(C)C)C(=O)CNC(=O)c2cccs2)c(C)c1,-9,-2,1,81*,-2
O=C(Nc1ccc(F)cc1)C(c1ccnc2ccccc12)N1CCN(c2cccc(C(F)(F)F)n2)CC1 (stereo unspecified),5,/,/,/,/
CN=C(NC#N)SCC(=O)c1ccc(Cl)cc1Cl,-6,77*,3,101,-71*
COCCN(C(=O)c1cc(-c2ccco2)nc2ccccc12)c1c(N)n(Cc2ccccc2)c(=O)[nH]c1=O,1,-2,0,79,/
O=C(Nc1ccc(NC(=O)N2CCN(c3ccccc3O)CC2)cc1)N1CCN(c2ccccc2O)CC1,7,-2,0,54*,-2
COC(=O)Cc1ccc(OC2(C)CCN(Cc3ccccc3OC(F)F)C2)cc1 (stereo unspecified),-3,/,/,/,/
COc1ccc(NC(=O)CCn2c(=S)[nH]c3ccccc3c2=O)cc1Cl,5,/,/,82*,/
CN(C)S(=O)(=O)c1ccc(NC(=O)c2cc(-c3cccs3)nc3ccccc23)cc1,-13,/,/,107,0
COc1c(-c2ccc(O)c(O)c2)oc2cc(O)cc(O)c2c1=O,0,90*,18,95,1
CC1=C(C(=O)N(C(C)C)C(C)C)CC(CC(=O)NCc2cccc3ccccc23)C(=O)N1CCC1=CCCCC1 (stereo unspecified),-6,/,/,/,/
c1ccc(CN(CC2=NCCN2)c2ccccc2)cc1,-1,0,0,14*!,0
O=C(CCCN1C(=O)S/C(=C/C=C/c2ccccc2)C1=O)Nc1ccc(C(=O)O)cc1,-4,-2,-1,108,2
COc1ccc(-c2csc(NC(=O)c3cccc(N4C(=O)CCC4=O)c3)n2)cc1OC,3,-4,-2,101,/
Oc1ccc(Nc2nc(-c3ccccc3O)nc3ccccc23)cc1,-9,-3,49*,92,0
CC1(C)Cc2ccccc2C(/C(=N\Nc2cccc(Cl)c2)C(N)=O)=N1,0,4,3,68*,1
Cc1ccc2c(c1)C(=O)N(CCCCO)C2=O,/,-3,0,69*,0
CCOC(=O)c1ccc(-c2ccc(/C=N/NC(=O)c3cncc(Br)c3)o2)cc1,3,-5,-2,75*,1
COc1ccc(NS(=O)(=O)c2ccc3oc(SC)nc3c2)cc1,-1,0,0,107,5
Cn1nc(C(C)(C)C)cc1C(=O)N1CCCCC1c1cc(C(=O)Nc2ccccc2Cl)no1 (stereo unspecified),-6,/,/,/,/
c1ccc(CNc2ccc(CNc3ncn[nH]3)cc2)cc1,-3,-5,1,92,-1
CCn1c2ccccc2c2cc([N+](=O)[O-])ccc21,-6,-5,0,110,1
Cc1[nH][nH]c(=O)c1N=Nc1ccc(S(N)(=O)=O)cc1,2,59*,3,101,-22
O=C(CC[C@H]1O[C@@H](n2cnc3c(NC(=O)c4ccccc4)ncnc32)[C@H](O)[C@@H]1O)NCCc1cc2ccccc2[nH]1,2,/,/,/,/
COC(=O)CC1OCC=C2CN3CCC45C6=CC(=O)C(=O)C([N+](=O)[O-])=C6NC4C1C2CC35 (stereo unspecified),4,/,/,/,/
O=C(O)c1ccc(/C=N/Nc2ccc(C(F)(F)F)cn2)cc1,-2,/,/,101,-42
COCCN1C[C@@H](CO)O[C@@H](n2cnc3c(NCCO)ncnc32)C1,5,/,/,/,/
NS(=O)(=O)c1ccc(NC(=O)c2cc(-c3cccs3)nc3ccccc23)cc1,-10,1,-2,36*,1
